KCNQ1 act: potentiators or activators of human KCNQ1 potassium channel; B-score at 10 µM; 310,000 tested, 0.35% active; CHO-K1 KCNQ1, thallium flux FluxOR fluorescence; hits give high values; P51787;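 active means fluorescence ratio B-score, a plate-corrected score, at least three library SD, with initial intensity B-score within 5 SD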
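Assay system: CHO-K1 cells stably expressing KCNQ1; Medium: assay buffer with matched DMSO; Also added: K+/Tl+ depolarizing stimulus; Dosing: single dose; Timing: dye 90 min, compound 20 min, room temperature; Measured by: kinetic FluxOR thallium fluorescence, 10-s 1-Hz baseline, 110-s post-stimulus read; Read-out: peak-minus-minimum fluorescence over initial fluorescence, negative-control normalized, B-scored.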
KCNK3 inh: human KCNK3 channel inhibition, primary screen; CHO-KCNK3 thallium flux, FluxOR fluorescence; hits give low values; B-score at 10 µM; 340,000 tested, 0.84% active; AID 602410;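 active means B-score under library mean minus 4 SD, starting fluorescence ratio at most library mean plus 5 SD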;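 further: more negative B-score means stronger inhibition of thallium flux through KCNK3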
hERG rescue: hERG (human) protection from proarrhythmic block; Q12809; CHO-hERG, FluxOR thallium flux, dofetilide IC70 present; activation (rescue from dofetilide block), less the hit threshold, % at 10 µM; 310,000 tested, 0.51% active;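 active means activation above the mean of controls blocked by dofetilide plus 5 SD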;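 further: thallium influx through hERG after potassium depolarization seen as dye fluorescence rise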
Kir21 inh: blocks the mouse Kir2.1 inward-rectifier potassium channel | HEK293-Kir2.1, FluxOR thallium flux fluorescence; hits give low values | P35561 | 310,000 tested, 0.85% active | B-score at 10 µM;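 active means fluorescence ratio B-score at or below minus 3 SD of library scores, with starting-brightness B-score within 2 SD, cut at about -4.2 in these data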;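 further: channel flux triggered by added potassium and thallium sulfate stimulus; B-score of peak minus minimum fluorescence over baseline after thallium stimulus; more negative B-score means stronger Kir2.1 block with less thallium influx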
KCNQ1 block: inhibitors of human KCNQ1 potassium channel. CHO-K1 KCNQ1, FluxOR thallium flux fluorescence; hits give high values. B-score at 10 µM. 310,000 tested, 1.3% active;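 active means compounds whose thallium flux B-score, printed positive for inhibition, exceeds three library SD while starting fluorescence stays within three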;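 further: channel opened by potassium depolarization with thallium stimulus after 20 min compound exposure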
KCNK9 block: inhibitors of human KCNK9 two-pore domain potassium channel; Q9NPC2; HEK293 KCNK9, FluxOR thallium flux fluorescence; hits give low values; B-score at 10 µM; 310,000 tested, 1.2% active; AID 488922;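 active means ratio B-score over 3 SD below the library mean, with starting fluorescence within 5 SD of its mean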;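 further: negative B-score means less thallium flux so channel inhibition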
Target sequence (Q9NPC2 whole entry, looked up, the tested form may be a part): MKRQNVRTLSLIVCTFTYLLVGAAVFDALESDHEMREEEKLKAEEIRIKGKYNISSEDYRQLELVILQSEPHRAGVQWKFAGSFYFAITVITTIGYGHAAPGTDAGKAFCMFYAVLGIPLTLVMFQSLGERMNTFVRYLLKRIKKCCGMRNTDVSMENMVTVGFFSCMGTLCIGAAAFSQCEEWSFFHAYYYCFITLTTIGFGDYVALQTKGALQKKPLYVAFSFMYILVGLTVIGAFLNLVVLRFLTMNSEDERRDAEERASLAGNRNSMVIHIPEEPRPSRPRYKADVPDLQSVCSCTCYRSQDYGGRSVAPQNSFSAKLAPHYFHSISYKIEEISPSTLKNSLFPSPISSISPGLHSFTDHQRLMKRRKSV
Of the large screens only hits and unclear results are named; the others gave an inactive call. Rows were chosen to be rich in hits. Some 3.7% of all compounds tested hit in one or more screens of this group.

CCCCn1c(N)c(N(CC)C(=O)C2=COCCO2)c(=O)[nH]c1=O	none
O=C(O)C1(c2ccccc2)CCN(S(=O)(=O)c2cccs2)CC1	hERG rescue 5.2
CCc1cc(=O)oc2c3c(cc(OCC(=O)NCCCn4ccnc4)c12)OC(C)(C)CC3	none
CN(C(=O)c1cccc(NC(=O)Cc2cccc(NC(=O)C3CCCN(C(=O)CCc4ccccc4)C3)c2)c1)C1CCC1 (stereo unspecified)	none (no result: KCNQ1 act, hERG rescue, Kir21 inh, KCNQ1 block, KCNK9 block)
Oc1c(N=NC(=S)Nc2ccccc2F)c2ccccc2n1Cc1ccccc1F	KCNQ1 act 23, hERG rescue 29
CCOC(=O)c1c(NS(=O)(=O)Cc2ccccc2)sc2c1CCCC2	hERG rescue 78
Cc1nc2ccccc2c(=O)n1/N=C/c1ccco1	none
COC(=O)c1ccc(COc2ccccc2/C=C(\C#N)C(=O)Nc2ccc(C)cc2C)cc1	KCNK9 block -7.1
CCOC(=O)Cn1c(COc2ccccc2OC)[n+](C)c2ccccc21	none
Cc1ccc(OCC(=O)NC(=S)Nc2ccc(Br)c(C)n2)cc1	none
Cc1nc2ccccc2c2oc(C(=O)Nc3ccc4c(c3)OCCO4)cc12	none
O=S(=O)(Nc1ccccc1N1CCOCC1)c1ccccc1C(F)(F)F	KCNK3 inh -10 (no result: KCNQ1 act, hERG rescue, Kir21 inh, KCNQ1 block, KCNK9 block)
Cc1ccc(NC(=O)CC(O)(C(F)(F)F)C(F)(F)F)cc1	KCNQ1 block 7
Cc1ccc(S(=O)(=O)N(C)C)cc1NC(=S)Nc1cccc2ccccc12	KCNK9 block -7.13
CC(=O)C1=C(O)C(=O)N(c2ccc(O)cc2)C1c1ccc(Cl)cc1 (stereo unspecified)	none
CCOC(=O)c1c(N)sc(C(O)(C(F)(F)F)C(F)(F)F)c1-c1ccccc1	KCNK9 block -7.5
Nc1nonc1-n1nnc(C(=O)N/N=C/c2cc(Cl)ccc2O)c1CN1CCCCCC1	none
CC1Cc2ccccc2N1C(=O)COC(=O)/C=C/c1ccc(F)cc1 (stereo unspecified)	none (no result: KCNQ1 act, hERG rescue, Kir21 inh, KCNQ1 block, KCNK9 block)
COc1ccc(S(=O)(=O)N(C)C)cc1NCC(=O)Nc1cccc2ccccc12	KCNK9 block -7.37
CC(C)OC(=O)CSc1nnc(CNc2cccc(Cl)c2)n1C	none
Cc1ccc(O)c(C(=O)CC(=O)c2ccccc2Cl)c1	KCNQ1 act 13, hERG rescue 45
NC(=O)c1cccc2c1C(=O)N(C1CCCCC1)C2	none
CCOc1ccc(C(=O)OCCCN(C)C)cc1	none
Cc1cc(=O)cc(C)n1-c1ccc(F)cc1F	hERG rescue 6.6
CC(C)N1CCC(N2CCN(Cc3ccc(-c4ccc(Cl)cc4)o3)CC2CCO)CC1 (stereo unspecified)	none
CCOC(=O)c1sc(=NC(=O)c2cccs2)n(C)c1C	none
Nc1ccc2c(c1)C(=O)C(=O)c1ccccc1-2	hERG rescue 6.9
COc1ccc(NC(=O)c2cccc(S(=O)(=O)N3CCOCC3)c2)cn1	KCNK9 block -6.92
COc1cc(CNCCc2ccccc2)ccc1OCc1ccc(Cl)nc1	Kir21 inh -6.4
CCOc1ccc2oc(C(=O)Nc3nccs3)c(C)c2c1	none (no result: KCNQ1 act, hERG rescue, Kir21 inh, KCNQ1 block, KCNK9 block)
COc1ccccc1C(=O)NCCC(=O)N1CCN(S(=O)(=O)c2ccccc2C(F)(F)F)CC1	none (no result: KCNQ1 act, hERG rescue, Kir21 inh, KCNQ1 block, KCNK9 block)
C/C(=N\OCC(=O)Nc1ccc(OC(F)(F)F)cc1)c1ccc2c(c1)OCCO2	KCNQ1 act 10
CC(NC(=O)C1CCCC1)c1ccc(Br)cc1 (stereo unspecified)	hERG rescue 5.5
O=C(NC(=S)Nc1ccccc1)c1csnn1	KCNQ1 act 116, hERG rescue 63
O=C(NCCCN1CCOCC1)c1ccc(/C=C2\Oc3ccccc3N(Cc3ccccc3F)C2=O)cc1	none
COc1ccc(OC)c(NC(=O)CSc2nc3scc(C)c3c(=O)[nH]2)c1	none
O=C(Nc1cccc(C(F)(F)F)c1)C12CC3CC(CC(C3)C1)C2	hERG rescue 5.0
CCCCC(=O)Oc1ccccc1C1SCc2cc(C)c(C)cc2CS1	none
O=C(NC(=S)Nc1ccc(N2CCOCC2)c(Cl)c1)c1sc2ccccc2c1Cl	KCNQ1 act 21, hERG rescue 21.1
Cc1nc(Nc2ccc(Cl)cc2)c(C#N)c(=O)[nH]1	none
CCOC(=O)C1C(=O)C=C(c2ccc([N+](=O)[O-])cc2)CC1c1ccccc1 (stereo unspecified)	KCNQ1 block 6
N#Cc1ccc(C(=O)Nc2cccc3ccccc23)c(F)c1	none
COc1cc([N+](=O)[O-])ccc1NC(=O)Nc1ccc2c(c1)OCCO2	hERG rescue 4.6
COn1c(=O)c(-c2ccc(C)cc2)[n+]([O-])c2ccccc21	none
CCn1c2ccccc2c2cc(/C=N/NC(=O)c3ccc(O)cc3)ccc21	Kir21 inh -4.43
CCOC(=O)c1ccc(Oc2nc(NC(C)(C)C)nc(N(C)C)n2)cc1	KCNQ1 act 27
CCOc1cccc2cc(-c3cn4cc(C)ccc4n3)c(=O)oc12	hERG rescue 10
CCCSc1nc(N)cc(=O)[nH]1	hERG rescue 4.7
COc1ccc(Nc2ncnc3ccccc23)c(OC)c1	none
COc1ccc(C2(C)NC(=O)N(CC(=O)N(c3ccccc3)C3CCS(=O)(=O)C3)C2=O)cc1 (stereo unspecified)	none (no result: KCNQ1 act, hERG rescue, Kir21 inh, KCNQ1 block, KCNK9 block)
Cc1ccc(C)n1-c1ccc(C(=O)Nc2ccccc2F)cc1	none
COc1ccccc1CCNCc1ccc(OC)c(OCc2ccccc2)c1	Kir21 inh -8.5
NNC(=O)c1ccc2nc(-c3ccc(Br)cc3)cn2c1	none
Cc1cc(C(=O)N2CCc3c([nH]c4ccccc34)C2c2cccc(Cl)c2)nn1C (stereo unspecified)	KCNK9 block -7.4
COc1ccc(/C=C2\SC(=O)N(CC(=O)NCCCn3ccnc3)C2=O)cc1	KCNQ1 block 7
CCC(=O)Nc1ccc(C(=O)CSc2nc3ccccc3cc2CC)cc1	KCNK9 block -7.18
O=C(Nc1cccc2cccnc12)c1ccc(Cl)cc1Cl	none
